Entries after “also recorded” stand apart in the source; their conditions may differ.
Assay: MAD phase pharmacokinetics
Format: in vivo, human
Conditions: for PTR, GeoMean / PTR, Median: peak-to-trough ratio; for R max, GeoMean / R max, Median: accumulation ratio from C max; for R through, GeoMean / R through, Median: accumulation ratio from C trough; for t 1/2_eff, Median / t 1/2_eff, GeoMean: effective half-life based on accumulation; for AUC: both, AUC τ; for Cmax: C max
In short: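 MAD phase, 2–15 mg q.d. oral for 14 days. Plasma was sampled predose daily and 15 min–48 h on days 1 and 14. Urine was pooled over 24 h on days 1 and 14. One CSF sample was taken 3 h postdose on day 7 (10 mg cohort). All matrices were assayed by validated LC-MS/MS. Derived: Cmax, Tmax, t1/2, AUCτ, Ctrough, peak-to-trough ratio, accumulation ratios, and CSF/plasma ratio corrected for protein binding. Results reported as geometric means (95% CI) and medians.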

[1] = human, plasma, oral, 2 mg, GeoMean, MAD 2 mg q.d., day 1
[2] = human, plasma, oral, 2 mg, GeoMean, MAD 2 mg q.d., day 14
[3] = human, plasma, oral, 2 mg, Median, MAD 2 mg q.d., day 1
[4] = human, plasma, oral, 2 mg, Median, MAD 2 mg q.d., day 14

Fc1ccccc1Cc1nc(-c2nc(C(F)(F)F)n[nH]2)cn2ccnc12 [zagociguat, 8‐(2‐fluorobenzyl)‐6‐(3‐(trifluoromethyl)‐1H‐1,2,4‐triazol‐5‐yl)imidazo[1,2‐a]pyrazine]
CNS penetration (CSF sampling during the MAD phase): confirmed by cerebrospinal fluid sampling; also recorded: confirmed by CSF sampling | Dose level from which detectable in urine (MAD): 2 mg | C trough, GeoMean (MAD 2 mg q.d., day 1): 161.13 ng/mL | C trough, Median (MAD 2 mg q.d., day 1): 157.0 ng/mL | PTR, GeoMean (MAD 2 mg q.d., day 1): 1.62 | PTR, Median (MAD 2 mg q.d., day 1): 1.64 | PTR, GeoMean (MAD 2 mg q.d., day 14): 1.41 | PTR, Median (MAD 2 mg q.d., day 14): 1.40 | R max, GeoMean (MAD 2 mg q.d.): 3.38 | R max, Median (MAD 2 mg q.d.): 3.32 | R through, GeoMean (MAD 2 mg q.d.): 3.87 | R through, Median (MAD 2 mg q.d.): 4.06 | t 1/2_eff, Median (MAD 2 mg q.d.): 54.46 h | PTR, GeoMean (MAD 5 mg q.d., day 1): 1.55 | PTR, Median (MAD 5 mg q.d., day 1): 1.50 | PTR, GeoMean (MAD 5 mg q.d., day 14): 1.35 | PTR, Median (MAD 5 mg q.d., day 14): 1.34 | R max, GeoMean (MAD 5 mg q.d.): 3.45 | R max, Median (MAD 5 mg q.d.): 3.56 | R through, GeoMean (MAD 5 mg q.d.): 3.98 | R through, Median (MAD 5 mg q.d.): 3.79 | t 1/2_eff, GeoMean (MAD 5 mg q.d.): 54.60 h | t 1/2_eff, Median (MAD 5 mg q.d.): 56.63 h | PTR, Median (MAD 10 mg q.d., day 1): 1.36 | PTR, GeoMean (MAD 10 mg q.d., day 14): 1.37 | PTR, Median (MAD 10 mg q.d., day 14): 1.37 | R max, GeoMean (MAD 10 mg q.d.): 3.60 | R max, Median (MAD 10 mg q.d.): 3.68 | R through, GeoMean (MAD 10 mg q.d.): 3.79 | R through, Median (MAD 10 mg q.d.): 3.56 | t 1/2_eff, GeoMean (MAD 10 mg q.d.): 54.29 h | t 1/2_eff, Median (MAD 10 mg q.d.): 54.53 h | C trough, GeoMean (MAD 15 mg q.d., day 1): 1173.20 ng/mL | C trough, Median (MAD 15 mg q.d., day 1): 1165 ng/mL | PTR, GeoMean (MAD 15 mg q.d., day 1): 1.38 | PTR, Median (MAD 15 mg q.d., day 1): 1.37 | C trough, GeoMean (MAD 15 mg q.d., day 11): 4149.25 ng/mL | C trough, Median (MAD 15 mg q.d., day 11): 4140 ng/mL | C trough, GeoMean (MAD 15 mg q.d., day 12): 4246.79 ng/mL | C trough, Median (MAD 15 mg q.d., day 12): 4140 ng/mL | C trough, GeoMean (MAD 15 mg q.d., day 13): 4157.21 ng/mL | C trough, Median (MAD 15 mg q.d., day 13): 4160 ng/mL | C trough, GeoMean (MAD 15 mg q.d., day 14): 4377.90 ng/mL | C trough, Median (MAD 15 mg q.d., day 14): 4275 ng/mL | PTR, GeoMean (MAD 15 mg q.d., day 14): 1.35 | PTR, Median (MAD 15 mg q.d., day 14): 1.33 | R max, GeoMean (MAD 15 mg q.d.): 3.61 | R max, Median (MAD 15 mg q.d.): 3.54 | R through, GeoMean (MAD 15 mg q.d.): 3.73 | R through, Median (MAD 15 mg q.d.): 3.81 | t 1/2_eff, GeoMean (MAD 15 mg q.d.): 52.80 h | t 1/2_eff, Median (MAD 15 mg q.d.): 51.81 h | Dose linearity analysis using AUC τ and C max (MAD day 1 and day 14 (Table S6)): indicated dose proportionality | Day on which steady-state was attained (MAD, all doses administered, Helmert contrasts of trough concentrations): 11 days | AUC [1]: 4500 ng·h/mL | AUC [2]: 16900 ng·h/mL | AUC [3]: 4520 ng·h/mL | AUC [4]: 17000 ng·h/mL | Cmax [1]: 260 ng/mL | Cmax [2]: 880 ng/mL | Cmax [3]: 268 ng/mL | Cmax [4]: 888 ng/mL | concentration at 11 day (human, plasma, oral, 2 mg, C trough, GeoMean, MAD 2 mg q.d., day 11): 587 ng/mL | concentration at 12 day (human, plasma, oral, 2 mg, C trough, GeoMean, MAD 2 mg q.d., day 12): 593 ng/mL | concentration at 13 day (human, plasma, oral, 2 mg, C trough, GeoMean, MAD 2 mg q.d., day 13): 616 ng/mL
